Test results taken from ChEMBL document CHEMBL2311465, “Synthesis of novel naphthoquinone aliphatic amides and esters and their anticancer evaluation” (Eur J Med Chem, 2013).
Active and inactive are the calls of the source. No cut-off for these calls is given here.

Assays:
KB = assay: Cytotoxicity against human KB cells after 3 days by resazurin microplate assay; format: functional, cell-based; details: 72 h
Outline: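 KB cells (ATCC CCL-17) harvested in log phase and diluted to 7 × 10^4 cells/mL, then added to samples diluted in 0.5% DMSO. Incubated 3 days at 37 °C, 5% CO2, then resazurin added and plates held 4 h at 37 °C. Fluorescence read at ex 530/em 590 nm. IC50 fitted from 6 two-fold serial concentrations; six replicate experiments.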

[1] = target: DNA topoisomerase 2-alpha (Homo sapiens) (UniProt P11388); assay: Inhibition of human topoisomerase 2-alpha-mediated decatenation of kinetoplast DNA at 50 uM after 1 hr by agarose gel electrophoretic analysis
Chain of DNA topoisomerase 2-alpha (Homo sapiens) (P11388 whole entry): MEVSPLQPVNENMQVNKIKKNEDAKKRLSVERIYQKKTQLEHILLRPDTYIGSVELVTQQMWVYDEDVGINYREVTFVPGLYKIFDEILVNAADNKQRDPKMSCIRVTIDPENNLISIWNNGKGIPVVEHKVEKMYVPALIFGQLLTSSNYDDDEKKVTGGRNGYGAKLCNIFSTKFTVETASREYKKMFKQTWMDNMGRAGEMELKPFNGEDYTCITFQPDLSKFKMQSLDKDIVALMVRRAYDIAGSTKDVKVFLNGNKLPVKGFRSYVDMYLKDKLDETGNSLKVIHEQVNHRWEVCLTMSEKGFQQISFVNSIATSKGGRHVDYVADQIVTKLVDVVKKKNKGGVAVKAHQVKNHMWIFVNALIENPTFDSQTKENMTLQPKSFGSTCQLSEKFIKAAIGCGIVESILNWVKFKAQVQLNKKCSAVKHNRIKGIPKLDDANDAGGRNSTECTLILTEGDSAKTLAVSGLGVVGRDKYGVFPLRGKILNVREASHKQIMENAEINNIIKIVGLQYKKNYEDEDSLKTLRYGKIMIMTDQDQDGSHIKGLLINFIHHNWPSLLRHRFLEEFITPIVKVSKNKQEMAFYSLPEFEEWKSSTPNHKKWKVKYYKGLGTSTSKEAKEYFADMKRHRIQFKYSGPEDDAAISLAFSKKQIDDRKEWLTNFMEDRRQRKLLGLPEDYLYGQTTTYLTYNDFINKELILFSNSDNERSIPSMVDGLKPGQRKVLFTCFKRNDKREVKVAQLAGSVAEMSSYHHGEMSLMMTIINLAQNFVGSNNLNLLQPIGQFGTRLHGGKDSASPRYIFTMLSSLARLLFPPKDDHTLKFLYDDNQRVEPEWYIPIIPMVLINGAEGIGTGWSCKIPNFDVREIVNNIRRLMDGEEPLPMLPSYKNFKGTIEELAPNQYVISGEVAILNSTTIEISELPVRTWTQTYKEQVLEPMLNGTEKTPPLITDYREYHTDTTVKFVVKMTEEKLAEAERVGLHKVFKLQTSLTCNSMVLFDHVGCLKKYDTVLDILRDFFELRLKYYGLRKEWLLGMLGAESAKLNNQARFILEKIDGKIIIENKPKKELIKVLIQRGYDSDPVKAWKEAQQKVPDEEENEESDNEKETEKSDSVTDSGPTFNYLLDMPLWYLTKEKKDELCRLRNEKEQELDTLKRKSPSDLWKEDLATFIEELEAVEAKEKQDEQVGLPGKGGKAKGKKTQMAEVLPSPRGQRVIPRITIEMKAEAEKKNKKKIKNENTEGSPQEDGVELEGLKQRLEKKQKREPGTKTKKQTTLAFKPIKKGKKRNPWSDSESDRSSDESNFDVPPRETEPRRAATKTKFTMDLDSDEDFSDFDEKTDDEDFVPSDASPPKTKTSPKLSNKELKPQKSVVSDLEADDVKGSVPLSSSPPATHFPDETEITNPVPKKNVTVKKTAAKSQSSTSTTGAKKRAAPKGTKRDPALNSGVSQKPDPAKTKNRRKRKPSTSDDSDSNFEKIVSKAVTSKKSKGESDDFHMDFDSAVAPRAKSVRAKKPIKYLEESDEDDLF
Outline: (§1)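 kDNA (60 ng) incubated with 2 units of human TopoIIα, with or without compound, for 1 h at 37 °C. Buffer: 50 mM Tris-Cl pH 8.0, 150 mM NaCl, 10 mM MgCl2, 0.5 mM dithiothreitol, 2 mM ATP. Decatenation judged by presence or absence of enzyme activity.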

Vero = assay: Cytotoxicity against african geen monkey Vero cells after 4 days by GFP reporter assay; format: cell-based, Chlorocebus sabaeus
Outline: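 Vero cells (GFP-expressing, grown with geneticin at 37 °C, 5% CO2) added to test compounds diluted in 0.5% DMSO and incubated 4 days at 37 °C, 5% CO2. Bottom-read fluorescence at ex 485/em 535 nm; day-0 background subtracted from the day-4 signal. Typical values from six replicate experiments.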

[2] = target: DNA topoisomerase 2-alpha (Homo sapiens) (UniProt P11388); assay: Inhibition of human topoisomerase 2-alpha-mediated decatenation of kinetoplast DNA at 5 uM after 1 hr by agarose gel electrophoretic analysis; outline: as §1
[3] = target: DNA topoisomerase 2-alpha (Homo sapiens) (UniProt P11388); assay: Inhibition of human topoisomerase 2-alpha-mediated decatenation of kinetoplast DNA at 10 to 20 uM after 1 hr by agarose gel electrophoretic analysis; outline: as §1
[4] = Chlorocebus sabaeus, Vero, 96 h, read-out: IC50

| Compound | IC50 (KB) [µM] | IC50 (Vero; [4]) [µM] | other results |
| --- | --- | --- | --- |
| CCCCCCCC(=O)OCC(C)(C)CC1=C(O)C(=O)c2ccccc2C1=O | 38.3 | – | – |
| CCCCCCC(C)C(=O)OCC(C)(C)CC1=C(O)C(=O)c2ccccc2C1=O (configuration not stated) | 16.8 | – | – |
| CCCCCCCCCCCCCC(=O)OCC(C)(C)CC1=C(O)C(=O)c2ccccc2C1=O | 51.4 | – | – |
| CCCCCCCCCCCCCCCC(=O)OCC(C)(C)CC1=C(O)C(=O)c2ccccc2C1=O | 27.1 | – | inhibition [1]: Active |
| CCCCCCCC(=O)NCC(C)(C)CC1=C(O)C(=O)c2ccccc2C1=O | 24.6 | 18.4 | – |
| CCCCCCCCCCCCCCCC(=O)NCC(C)(C)CC1=C(O)C(=O)c2ccccc2C1=O | 5.12 | 5.6 | inhibition [2]: inactive; inhibition [1]: Active; inhibition [3]: Active |
| CCCC(=O)OCC(C)(C)CC1=C(O)C(=O)c2ccccc2C1=O | 43 | – | – |
| CCCCCCCCC(=O)OCC(C)(C)CC1=C(O)C(=O)c2ccccc2C1=O | 38.7 | – | – |
| CCCCCCCCCCCC(=O)OCC(C)(C)CC1=C(O)C(=O)c2ccccc2C1=O | 35.7 | – | – |
| CCC(=O)OCC(C)(C)CC1=C(O)C(=O)c2ccccc2C1=O | 84.4 | – | – |
| CCCCCCC(=O)NCC(C)(C)CC1=C(O)C(=O)c2ccccc2C1=O | 28.2 | 24.8 | – |
| CCCCCCCCCCC(=O)NCC(C)(C)CC1=C(O)C(=O)c2ccccc2C1=O | 17.6 | 14.9 | – |
| CCCCCC(=O)OCC(C)(C)CC1=C(O)C(=O)c2ccccc2C1=O | 41 | – | – |
| CCCCCCCCCC(=O)OCC(C)(C)CC1=C(O)C(=O)c2ccccc2C1=O | 55.5 | – | – |
| CCCCCCCCCC(=O)NCC(C)(C)CC1=C(O)C(=O)c2ccccc2C1=O | 18.5 | 15 | – |
| CCCCCCC(C)C(=O)NCC(C)(C)CC1=C(O)C(=O)c2ccccc2C1=O (configuration not stated) | 23.7 | 15.5 | – |

| Compound | IC50 (KB) [µM] | IC50 (Vero; [4]) [µM] | other results |
| --- | --- | --- | --- |
| CCC(C)C(=O)OCC(C)(C)CC1=C(O)C(=O)c2ccccc2C1=O (configuration not stated) | 4.65 | – | – |
| CCCC(C)C(=O)OCC(C)(C)CC1=C(O)C(=O)c2ccccc2C1=O (configuration not stated) | 1.76 | – | inhibition [1]: Active |
| CCCCCCCCC(=O)NCC(C)(C)CC1=C(O)C(=O)c2ccccc2C1=O | 19.7 | 16.7 | – |
| CCCCCCCCCCCCCC(=O)NCC(C)(C)CC1=C(O)C(=O)c2ccccc2C1=O | 25.1 | 9.81 | – |
| COc1cccc2c1C(=O)c1c(O)c3c(c(O)c1C2=O)C[C@@](O)(C(=O)CO)C[C@@H]3O[C@H]1C[C@H](N)[C@H](O)[C@H](C)O1 [DOXORUBICIN] | 0.96 | – | – |
| CCCCCCCCCCCC(=O)NCC(C)(C)CC1=C(O)C(=O)c2ccccc2C1=O | 12.8 | 13.9 | – |
| CCCCCCCCCCC(=O)OCC(C)(C)CC1=C(O)C(=O)c2ccccc2C1=O | 54.8 | – | – |
| CCCC(C)C(=O)NCC(C)(C)CC1=C(O)C(=O)c2ccccc2C1=O (configuration not stated) | 47.1 | 48.1 | inhibition [1]: Active |
| CCCCCC(=O)NCC(C)(C)CC1=C(O)C(=O)c2ccccc2C1=O | 40.2 | 46.6 | – |
| CC(C)C(=O)NCC(C)(C)CC1=C(O)C(=O)c2ccccc2C1=O | 94.6 | – | IC50 (Vero; vero): Non-toxic |
| CC(C)C(=O)OCC(C)(C)CC1=C(O)C(=O)c2ccccc2C1=O | 14.4 | – | – |
| CCC(C)C(=O)NCC(C)(C)CC1=C(O)C(=O)c2ccccc2C1=O (configuration not stated) | 102 | – | IC50 (Vero; vero): Non-toxic |
| CCCCCCCCCCCCCCCCCC(=O)NCC(C)(C)CC1=C(O)C(=O)c2ccccc2C1=O | 6.35 | 5.76 | – |
| CCCCCCCCCCCCCCCCCC(=O)OCC(C)(C)CC1=C(O)C(=O)c2ccccc2C1=O | 76.7 | – | – |
| CCCCCCC(=O)OCC(C)(C)CC1=C(O)C(=O)c2ccccc2C1=O | 14.4 | – | – |
| CCCCC(=O)OCC(C)(C)CC1=C(O)C(=O)c2ccccc2C1=O | 27.8 | – | – |
